The test system of one experiment is Pseudomonas aeruginosa. The experiment can be described thus: Antimicrobial activity against Pseudomonas aeruginosa ATCC 25619 after 18 to 24 hrs by alamar blue assay. It is filed as functional. The following applies: Pseudomonas aeruginosa, ATCC 25619; read-out: MIC. In outline: (§1)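 Broth microdilution per NCCLS in Mueller-Hinton broth, 8-point twofold dilutions, 384-well format. Exponential-phase cells at 5 × 10^5 cells/ml incubated with compound 18–24 h at 37 °C, then 20% Alamar blue added and fluorescence read. MIC90 taken as the lowest concentration preventing at least 90% bacterial growth.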

In experiment [1] the test system is Staphylococcus aureus. The experiment can be described thus: Antimicrobial activity against Staphylococcus aureus ATCC 29213 after 18 to 24 hrs by alamar blue assay. Background: The colour change of resazurin is a common sign of viable cells or microbes.
The test system of experiment [2] is Mycolicibacterium smegmatis. The experiment can be described thus: Antimicrobial activity against Mycobacterium smegmatis BCRC 11565 after 18 to 24 hrs by alamar blue assay. It is filed as functional. The following applies: Mycolicibacterium smegmatis, BCRC 11565; read-out: MIC. In outline:
as §1

The test system of another experiment is Serratia marcescens. In words: Antimicrobial activity against Serratia marcescens ATCC 14756 after 18 to 24 hrs by alamar blue assay. It is filed as functional. The following applies: Serratia marcescens, ATCC 14756; read-out: MIC. In outline: as §1
The next experiment deals with Bacillus subtilis. In words: Antimicrobial activity against Bacillus subtilis ATCC 23857 after 18 to 24 hrs by alamar blue assay. It counts as functional. An outline of the steps: as §1
Experiment [3] has as its system Stenotrophomonas maltophilia. The experiment can be described thus: Antimicrobial activity against Stenotrophomonas maltophilia ATCC 13637 after 18 to 24 hrs by alamar blue assay. It counts as functional. Conditions: Stenotrophomonas maltophilia, ATCC 13637; read-out: MIC. In outline:
as §1

A further experiment has as its system Acinetobacter baumannii. The experiment can be described thus: Antimicrobial activity against Acinetobacter baumannii ATCC 49139 after 18 to 24 hrs by alamar blue assay. It is filed as functional. Conditions: Acinetobacter baumannii, ATCC 49139; read-out: MIC. An outline of the steps: as §1
The test system of experiment [4] is Staphylococcus aureus. The experiment can be described thus: Antimicrobial activity against methicillin-resistant Staphylococcus aureus ATCC 33592 after 18 to 24 hrs by alamar blue assay. It counts as functional. Conditions: Staphylococcus aureus, ATCC 33592; read-out: MIC. An outline of the steps: (§2)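 Broth microdilution per NCCLS standard, Mueller-Hinton broth, 8-point twofold dilutions; exponentially growing cells at 5 10^5 cells/ml with compound, 18–24 h at 37 C; 20% Alamar blue added, fluorescence read; MIC90 taken as lowest concentration preventing at least 90% growth.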

For experiment [5], the system named is Staphylococcus aureus. The experiment can be described thus: Antimicrobial activity against oxacillin- and methicillin-resistant Staphylococcus aureus isolate Sa-OXA-R2 after 18 to 24 hrs by alamar blue assay. It counts as functional. In outline: as §2
Experiment [6] has as its system Staphylococcus aureus. The experiment can be described thus: Antimicrobial activity against methicillin-resistant Staphylococcus aureus isolate NTUH4722 after 18 to 24 hrs by alamar blue assay. It is filed as functional. In outline: as §2
Experiment [7] in a line: Inhibition of transglycosylase assessed as inhibition of NBD- labelled lipid II polymerization. An outline of the steps:
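100 µM NBD-labelled lipid II incubated 30 min with full-length PBP (EC, SA or Mtb) and 10 ng/µl N-acetylmuramidase in 50 mM Tris-HCl pH 8.0, 10 mM MgCl2, 0.1% Triton X-100, 10% DMSO, 15% MeOH. Supernatant run on anion-exchange HPLC with 20 mM–0.5 M ammonium acetate gradient. Inhibition calculated from substrate peak-area percentage. IC50 determined. S. aureus strains share one SA enzyme.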

The test system of another experiment is Escherichia coli. In words: Antimicrobial activity against Escherichia coli ATCC […] after 18 to 24 hrs by alamar blue assay. It is filed as functional. The following applies: Escherichia coli; read-out: MIC. An outline of the steps: as §1

Values after ≈ are worked out from the molar mass of the structure shown. Where only a bound is given, the exact number is not on record here.

For the molecule `O=C(Nc1cc(Cl)ccc1Oc1cccc2c(Br)cccc12)c1cc(Cl)cc(Br)c1O`, the MIC is 16 mg/L (≈ 27.5 µM) in the experiment with Pseudomonas aeruginosa; 4 mg/L (≈ 6.87 µM) in the experiment with Staphylococcus aureus [1]; 0.5 mg/L (≈ 0.859 µM) in experiment [2]; 16 mg/L (≈ 27.5 µM) in the experiment on Serratia marcescens; under 0.03 mg/L in the experiment with Bacillus subtilis; 16 mg/L (≈ 27.5 µM) in experiment [3]. The minimal inhibitory concentration (MIC) in the experiment on Acinetobacter baumannii was 16 mg/L (≈ 27.5 µM); in the experiment on Staphylococcus aureus [4], at most 2 mg/L; with Staphylococcus aureus [5], at most 0.03 mg/L; in the experiment with Staphylococcus aureus [6] it was at most 0.03 mg/L; with Escherichia coli, 8 mg/L (≈ 13.7 µM). For the same molecule, the IC90 in experiment [7] was determined as 100 µM.
For the molecule `O=C(Nc1ccc(S(=O)(=O)c2nc3ccccc3s2)c(Cl)c1)c1cc(Cl)cc(Cl)c1O`, the minimum inhibitory concentration (MIC) in the experiment on Pseudomonas aeruginosa is 16 mg/L (≈ 31.1 µM); in the experiment on Staphylococcus aureus [1], 8 mg/L (≈ 15.6 µM); in [2], 0.5 mg/L (≈ 0.973 µM); with Serratia marcescens, 16 mg/L (≈ 31.1 µM); against Bacillus subtilis it was under 0.03 mg/L; in experiment [3] it was 16 mg/L (≈ 31.1 µM). Also, the MIC in the experiment on Acinetobacter baumannii is 16 mg/L (≈ 31.1 µM); in the experiment on Staphylococcus aureus [4], 4 mg/L (≈ 7.78 µM); in the experiment on Staphylococcus aureus [5], at most 0.03 mg/L; in the experiment with Staphylococcus aureus [6] it was at most 0.03 mg/L; in the experiment on Escherichia coli, 8 mg/L (≈ 15.6 µM). The 90% effect concentration (IC90) in experiment [7] was 100 µM.
Consider `Cc1ccc(C(=O)c2cc(NC(=O)c3cc(I)cc(I)c3O)ccc2Cl)cc1`, for which the minimal inhibitory concentration (MIC) in the experiment with Pseudomonas aeruginosa was 16 mg/L (≈ 25.9 µM); against Staphylococcus aureus [1], 4 mg/L (≈ 6.48 µM); in [2], 0.5 mg/L (≈ 0.81 µM); with Serratia marcescens, 16 mg/L (≈ 25.9 µM); against Bacillus subtilis, under 0.03 mg/L; in [3], 16 mg/L (≈ 25.9 µM). Further, the MIC was 16 mg/L (≈ 25.9 µM) in the experiment with Acinetobacter baumannii; 4 mg/L (≈ 6.48 µM) in the experiment with Staphylococcus aureus [4]; at most 0.03 mg/L against Staphylococcus aureus [5]; at most 0.03 mg/L against Staphylococcus aureus [6]; 8 mg/L (≈ 13 µM) in the experiment on Escherichia coli. In addition, the IC90 in [7] came to 100 µM.
In the case of `O=C(Nc1ccc(Oc2ccc(Cl)c3cccnc23)c(Cl)c1)c1cc(Br)cc(Br)c1O`, the MIC is 16 mg/L (≈ 27.4 µM) in the experiment with Pseudomonas aeruginosa; 16 mg/L (≈ 27.4 µM) in the experiment on Staphylococcus aureus [1]; 0.5 mg/L (≈ 0.858 µM) in [2]; 16 mg/L (≈ 27.4 µM) in the experiment with Serratia marcescens; under 0.03 mg/L in the experiment with Bacillus subtilis; 16 mg/L (≈ 27.4 µM) in experiment [3]. The minimum inhibitory concentration (MIC) with Acinetobacter baumannii is 16 mg/L (≈ 27.4 µM); in the experiment with Staphylococcus aureus [4], 32 mg/L (≈ 54.9 µM); against Staphylococcus aureus [5], at most 0.03 mg/L; in the experiment on Staphylococcus aureus [6], at most 0.03 mg/L; in the experiment on Escherichia coli, 8 mg/L (≈ 13.7 µM). Also, the concentration for an effect of 90% (IC90) in experiment [7] was determined as 100 µM.
In the case of `Cc1ccc(C(C)C)c(Oc2ccccc2NC(=O)c2cc(Br)cc(Br)c2O)c1`, the MIC was 16 mg/L (≈ 30.8 µM) in the experiment with Pseudomonas aeruginosa; 1 mg/L (≈ 1.93 µM) in the experiment with Staphylococcus aureus [1]; 0.5 mg/L (≈ 0.963 µM) in experiment [2]; 16 mg/L (≈ 30.8 µM) in the experiment with Serratia marcescens; under 0.03 mg/L with Bacillus subtilis; 16 mg/L (≈ 30.8 µM) in experiment [3]. The MIC in the experiment on Acinetobacter baumannii was 16 mg/L (≈ 30.8 µM); with Staphylococcus aureus [4] it was 4 mg/L (≈ 7.7 µM); with Staphylococcus aureus [5], at most 0.03 mg/L; against Staphylococcus aureus [6], at most 0.03 mg/L; with Escherichia coli, 8 mg/L (≈ 15.4 µM). Besides, the IC90 in experiment [7] stood at 50 µM.
Turning to `O=C(Nc1ccc(Oc2ccc(Br)c3ccccc23)c(Cl)c1)c1cc(Br)cc(Br)c1O`, the MIC was 16 mg/L (≈ 25.5 µM) in the experiment on Pseudomonas aeruginosa; 4 mg/L (≈ 6.38 µM) against Staphylococcus aureus [1]; 0.5 mg/L (≈ 0.798 µM) in [2]; 16 mg/L (≈ 25.5 µM) in the experiment on Serratia marcescens; under 0.03 mg/L in the experiment with Bacillus subtilis; 16 mg/L (≈ 25.5 µM) in experiment [3]. For the same molecule, the MIC in the experiment with Acinetobacter baumannii was 16 mg/L (≈ 25.5 µM); in the experiment with Staphylococcus aureus [4], at most 2 mg/L; against Staphylococcus aureus [5], at most 0.03 mg/L; in the experiment with Staphylococcus aureus [6] it was at most 0.03 mg/L; in the experiment on Escherichia coli it was 8 mg/L (≈ 12.8 µM). The concentration for an effect of 90% (IC90) in experiment [7] worked out at 100 µM.
`Cc1ccc(C(C)C)cc1Oc1ccc(Cl)cc1NC(=O)c1cc(Cl)ccc1O`: the MIC in the experiment on Pseudomonas aeruginosa is 16 mg/L (≈ 37.2 µM); against Staphylococcus aureus [1] it was 0.5 mg/L (≈ 1.16 µM); in experiment [2], 0.5 mg/L (≈ 1.16 µM); with Serratia marcescens, 16 mg/L (≈ 37.2 µM); in the experiment on Bacillus subtilis, under 0.03 mg/L; in experiment [3] it was 16 mg/L (≈ 37.2 µM). The minimum inhibitory concentration (MIC) in the experiment with Acinetobacter baumannii is 16 mg/L (≈ 37.2 µM); in the experiment on Staphylococcus aureus [4] it was 0.5 mg/L (≈ 1.16 µM); with Staphylococcus aureus [5], at most 0.03 mg/L; in the experiment with Staphylococcus aureus [6], at most 0.03 mg/L; in the experiment on Escherichia coli, 8 mg/L (≈ 18.6 µM). Besides, the IC90 in experiment [7] stood at 100 µM.
With `O=C(Nc1ccc(Sc2nc3ccccc3s2)c(Cl)c1)c1cc(Br)cc(Br)c1O`, the minimum inhibitory concentration (MIC) in the experiment on Pseudomonas aeruginosa was 16 mg/L (≈ 28 µM); against Staphylococcus aureus [1], 4 mg/L (≈ 7.01 µM); in experiment [2], 0.5 mg/L (≈ 0.876 µM); with Serratia marcescens it was 16 mg/L (≈ 28 µM); against Bacillus subtilis it was under 0.03 mg/L; in experiment [3], 16 mg/L (≈ 28 µM). Further, the MIC in the experiment on Acinetobacter baumannii was 16 mg/L (≈ 28 µM); in the experiment on Staphylococcus aureus [4], at most 2 mg/L; in the experiment with Staphylococcus aureus [5], at most 0.03 mg/L; in the experiment with Staphylococcus aureus [6], at most 0.03 mg/L; in the experiment with Escherichia coli it was 8 mg/L (≈ 14 µM). Also, the IC90 in [7] amounted to 100 µM.

For orientation: MIC means the lowest concentration that inhibits growth of the organism. A word on the IC90: it is the concentration needed for an effect of 90%.

Values taken from ChEMBL document CHEMBL1629439, “High-throughput identification of antibacterials against methicillin-resistant Staphylococcus aureus (MRSA) and the transglycosylase” (Bioorg Med Chem, 2010).
